Measurements: ChEMBL document CHEMBL1821676, “Click to a focused library of benzyl 6-triazolo(hydroxy)benzoic glucosides: novel construction of PTP1B inhibitors on a sugar scaffold” (Eur J Med Chem, 2011)

Target: T1, Tyrosine-protein phosphatase non-receptor type 1 (Homo sapiens, UniProt P18031)
T1 sequence (P18031 whole entry): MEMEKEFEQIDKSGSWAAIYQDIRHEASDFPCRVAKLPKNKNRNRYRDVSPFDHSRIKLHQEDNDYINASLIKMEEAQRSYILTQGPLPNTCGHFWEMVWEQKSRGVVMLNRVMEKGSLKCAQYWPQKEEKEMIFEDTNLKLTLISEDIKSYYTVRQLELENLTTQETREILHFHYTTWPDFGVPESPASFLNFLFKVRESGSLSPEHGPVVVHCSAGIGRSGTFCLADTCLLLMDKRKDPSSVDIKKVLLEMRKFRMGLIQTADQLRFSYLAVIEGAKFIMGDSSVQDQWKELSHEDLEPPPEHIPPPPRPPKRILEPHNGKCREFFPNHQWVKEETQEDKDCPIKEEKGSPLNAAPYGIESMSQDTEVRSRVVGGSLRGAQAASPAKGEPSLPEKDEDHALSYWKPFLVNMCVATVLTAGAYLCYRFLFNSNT
Test: Inhibition of human recombinant PTP1B expressed in CHO cells assessed as p-nitorphenol production after 2 mins by microplate reader
Type: cell-based
Procedure, shortened: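 Recombinant human PTP1B catalytic domain (30 nM) with 2 mM pNPP in 50 mM MOPS, pH 6.5, at 30 °C. pNP release was read continuously at 405 nm for 2 min, and the initial rate was taken from the early linear region. Inhibitors were diluted around the estimated IC50. IC50 came from a nonlinear fit of % inhibition vs [I] using a Hill-coefficient equation.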

Structure (SMILES): O=C(O)c1cc(O)cc(O)c1 [3,5-DIHYDROXYBENZOIC ACID]
- IC50: > 100 µM

Structure (SMILES): O=C(O)c1cccc(O)c1 [3-HYDROXYBENZOIC ACID]
- IC50: > 100 µM

Structure (SMILES): O=C(O)c1cc(O)ccc1O [GENTISIC ACID]
- IC50: > 100 µM
